Test results reported in ChEMBL document CHEMBL1154352, “Toll-like receptor 7 selective synthetic oligoribonucleotide agonists: synthesis and structure-activity relationship studies” (J Med Chem, 2009).
The source made the active and inactive calls. The calls are words filed in the database; no cut-off is given here.

Legend:
[1] = species: Homo sapiens; experiment: Ratio of human TLR7 activity to human TLR8 activity
Procedure, shortened: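 TLR7/TLR8 ratio computed from fold NF-κB (SEAP reporter) activation in HEK293 cells stably expressing human TLR7 versus TLR8, compounds at 50 μg/mL, 18 h exposure; representative of three independent experiments.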

[2] = Metabolic stability in human serum assessed as full length product remaining after 10 mins by HPLC; format: ADME, cell-free; conditions: read-out: Stability
Procedure, shortened: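 About 0.5 A260 units compound in 1% human serum in PBS, 37 °C; aliquot taken at 10 min, analysed by anion-exchange HPLC for percent intact full-length product.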

[3] = test system: PBMC; experiment: Immunomodulatory activity in human PBMC assessed as induction of IL12 at 100 ug/ml after 24 hrs; format: functional, cell-based
Procedure, shortened: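 Human PBMCs plated at 5 × 10^6 cells/mL; compounds dissolved in PBS added at various concentrations, 37 °C for 24 h. Supernatant cytokines/chemokines quantified with human Luminex multiplex kit.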

[4] = target: T1, Toll-like receptor 9 (Mus musculus) (UniProt Q9EQU3); experiment: Activation of mouse TLR9 expressed in HEK293 assessed as induction of NF-kappaB activity reporter gene assay; format: cell-based
T1 sequence (whole entry): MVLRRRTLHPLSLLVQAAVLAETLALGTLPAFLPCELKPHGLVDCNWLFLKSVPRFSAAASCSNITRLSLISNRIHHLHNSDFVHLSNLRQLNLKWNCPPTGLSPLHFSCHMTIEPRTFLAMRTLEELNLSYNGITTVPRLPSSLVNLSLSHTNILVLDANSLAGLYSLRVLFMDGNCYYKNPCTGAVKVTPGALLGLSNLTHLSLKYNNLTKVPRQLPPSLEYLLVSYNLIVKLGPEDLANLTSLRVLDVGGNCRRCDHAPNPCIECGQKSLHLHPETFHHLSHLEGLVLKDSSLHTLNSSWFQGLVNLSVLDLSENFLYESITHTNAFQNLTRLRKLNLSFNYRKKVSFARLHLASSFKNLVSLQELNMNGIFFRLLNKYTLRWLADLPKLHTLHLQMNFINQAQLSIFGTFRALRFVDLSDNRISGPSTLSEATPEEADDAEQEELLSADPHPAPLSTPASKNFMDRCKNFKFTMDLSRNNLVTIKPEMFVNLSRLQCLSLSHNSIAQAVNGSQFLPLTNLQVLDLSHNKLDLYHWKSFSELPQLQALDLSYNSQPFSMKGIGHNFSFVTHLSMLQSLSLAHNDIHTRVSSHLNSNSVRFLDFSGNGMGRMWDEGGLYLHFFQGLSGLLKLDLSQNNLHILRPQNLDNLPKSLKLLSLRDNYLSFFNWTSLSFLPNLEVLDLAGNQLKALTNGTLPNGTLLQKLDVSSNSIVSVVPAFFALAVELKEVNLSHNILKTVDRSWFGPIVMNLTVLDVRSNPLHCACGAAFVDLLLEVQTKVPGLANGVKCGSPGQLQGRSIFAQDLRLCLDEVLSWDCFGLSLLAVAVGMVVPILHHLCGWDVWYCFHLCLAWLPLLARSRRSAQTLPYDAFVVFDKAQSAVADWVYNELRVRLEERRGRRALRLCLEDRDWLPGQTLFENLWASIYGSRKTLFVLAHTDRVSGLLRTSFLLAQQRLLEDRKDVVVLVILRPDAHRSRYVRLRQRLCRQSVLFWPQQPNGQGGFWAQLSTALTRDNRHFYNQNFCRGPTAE

[5] = test system: Splenocyte; experiment: Immunomodulatory activity in C57BL/6 mouse splenocytes bearing TLR7 receptor assessed as IL6 release at 100 ug/ml after 24 hrs by ELISA; format: functional, cell-based
Procedure, shortened: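 C57BL/6 splenocytes in RPMI 1640 with 10% FBS, penicillin/streptomycin, 2 mM L-glutamine, plated at 5 × 10^6 cells/mL; compounds in PBS added, 37 °C for 24 h. Supernatant IL-12 and IL-6 by ELISA; representative of three independent experiments.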

SMILES: Nc1ccn([C@@H]2O[C@H](COP(=O)(S)O[C@H]3[C@@H](O)[C@H](n4cnc5c(N)ncnc54)O[C@@H]3COP(=O)(S)O[C@H]3[C@@H](O)[C@H](n4cnc5c(N)ncnc54)O[C@@H]3CO)[C@@H](OP(=O)(S)OC[C@H]3O[C@@H](n4ccc(=O)[nH]c4=O)[C@H](O)[C@@H]3OP(=O)(S)OC[C@H]3O[C@@H](n4ccc5c(=O)[nH]c(N)nc54)[C@H](O)[C@@H]3OP(=O)(S)OC[C@H]3O[C@@H](n4cnc5c(N)ncnc54)[C@H](O)[C@@H]3OP(=O)(S)OC[C@H]3O[C@@H](n4cnc5c(N)ncnc54)[C@H](O)[C@@H]3OP(=O)(S)OC[C@H]3O[C@@H](n4ccc5c(=O)[nH]c(N)nc54)[C@H](O)[C@@H]3OP(=O)(S)OC[C@H]3O[C@@H](n4ccc(N)nc4=O)[C@H](O)[C@@H]3OP(=O)(S)OC[C@H]3O[C@@H](n4ccc(=O)[nH]c4=O)[C@H](O)[C@@H]3OP(=O)(S)OC[C@H]3O[C@@H](n4ccc(=O)[nH]c4=O)[C@H](O)[C@@H]3OP(=O)(S)OCC(O)COP(=O)(S)O[C@H]3[C@@H](O)[C@H](n4ccc(=O)[nH]c4=O)O[C@@H]3COP(=O)(S)O[C@H]3[C@@H](O)[C@H](n4ccc(=O)[nH]c4=O)O[C@@H]3COP(=O)(S)O[C@H]3[C@@H](O)[C@H](n4ccc(N)nc4=O)O[C@@H]3COP(=O)(S)O[C@H]3[C@@H](O)[C@H](n4ccc5c(=O)[nH]c(N)nc54)O[C@@H]3COP(=O)(S)O[C@H]3[C@@H](O)[C@H](n4cnc5c(N)ncnc54)O[C@@H]3COP(=O)(S)O[C@H]3[C@@H](O)[C@H](n4cnc5c(N)ncnc54)O[C@@H]3COP(=O)(S)O[C@H]3[C@@H](O)[C@H](n4ccc5c(=O)[nH]c(N)nc54)O[C@@H]3COP(=O)(S)O[C@H]3[C@@H](O)[C@H](n4ccc(=O)[nH]c4=O)O[C@@H]3COP(=O)(S)O[C@H]3[C@@H](O)[C@H](n4ccc(N)nc4=O)O[C@@H]3COP(=O)(S)O[C@H]3[C@@H](O)[C@H](n4cnc5c(N)ncnc54)O[C@@H]3COP(=O)(S)O[C@H]3[C@@H](O)[C@H](n4cnc5c(N)ncnc54)O[C@@H]3CO)[C@H]2O)c(=O)n1 (stereo not given in full)
- Ratio [1]: 29.5
- remaining at 10 min [2]: 77%
- Activity [3]: 260 pg/mL
- Activity [4]: inactive
- Activity [5]: Active

SMILES: Nc1ccn([C@@H]2O[C@H](COP(=O)(S)O[C@H]3[C@@H](O)[C@H](n4cnc5c(N)ncnc54)O[C@@H]3COP(=O)(S)O[C@H]3[C@@H](O)[C@H](n4ccc5c(=O)[nH]c(N)nc54)O[C@@H]3COP(=O)(S)O[C@H]3[C@@H](O)[C@H](n4ccc(N)nc4=O)O[C@@H]3COP(=O)(S)O[C@H]3[C@@H](O)[C@H](n4ccc5c(=O)[nH]c(N)nc54)O[C@@H]3COP(=O)(S)O[C@H]3[C@@H](O)[C@H](n4ccc(=O)[nH]c4=O)O[C@@H]3COP(=O)(S)O[C@H]3[C@@H](O)[C@H](n4ccc5c(=O)[nH]c(N)nc54)O[C@@H]3COP(=O)(S)O[C@H]3[C@@H](O)[C@H](n4cnc5c(N)ncnc54)O[C@@H]3COP(=O)(S)O[C@H]3[C@@H](O)[C@H](n4cnc5c(N)ncnc54)O[C@@H]3CO)[C@@H](OP(=O)(S)OC[C@H]3O[C@@H](n4ccc(=O)[nH]c4=O)[C@H](O)[C@@H]3OP(=O)(S)OC[C@H]3O[C@@H](n4ccc(=O)[nH]c4=O)[C@H](O)[C@@H]3OP(=O)(S)OCC(O)COP(=O)(S)O[C@H]3[C@@H](O)[C@H](n4ccc(=O)[nH]c4=O)O[C@@H]3COP(=O)(S)O[C@H]3[C@@H](O)[C@H](n4ccc(=O)[nH]c4=O)O[C@@H]3COP(=O)(S)O[C@H]3[C@@H](O)[C@H](n4ccc(N)nc4=O)O[C@@H]3COP(=O)(S)O[C@H]3[C@@H](O)[C@H](n4cnc5c(N)ncnc54)O[C@@H]3COP(=O)(S)O[C@H]3[C@@H](O)[C@H](n4ccc5c(=O)[nH]c(N)nc54)O[C@@H]3COP(=O)(S)O[C@H]3[C@@H](O)[C@H](n4ccc(N)nc4=O)O[C@@H]3COP(=O)(S)O[C@H]3[C@@H](O)[C@H](n4ccc5c(=O)[nH]c(N)nc54)O[C@@H]3COP(=O)(S)O[C@H]3[C@@H](O)[C@H](n4ccc(=O)[nH]c4=O)O[C@@H]3COP(=O)(S)O[C@H]3[C@@H](O)[C@H](n4ccc5c(=O)[nH]c(N)nc54)O[C@@H]3COP(=O)(S)O[C@H]3[C@@H](O)[C@H](n4cnc5c(N)ncnc54)O[C@@H]3COP(=O)(S)O[C@H]3[C@@H](O)[C@H](n4cnc5c(N)ncnc54)O[C@@H]3CO)[C@H]2O)c(=O)n1 (stereo not given in full)
- Ratio [1]: 41.4
- remaining at 10 min [2]: 79%
- Activity [3]: 171 pg/mL
- Activity [4]: inactive
- Activity [5]: Active

SMILES: Nc1ccn([C@@H]2O[C@H](COP(=O)(S)O[C@H]3[C@@H](O)[C@H](n4ccc5c(=O)[nH]c(N)nc54)O[C@@H]3COP(=O)(S)O[C@H]3[C@@H](O)[C@H](n4cnc5c(N)ncnc54)O[C@@H]3COP(=O)(S)O[C@H]3[C@@H](O)[C@H](n4cnc5c(N)ncnc54)O[C@@H]3COP(=O)(S)O[C@H]3[C@@H](O)[C@H](n4ccc5c(=O)[nH]c(N)nc54)O[C@@H]3COP(=O)(S)O[C@H]3[C@@H](O)[C@H](n4ccc(=O)[nH]c4=O)O[C@@H]3COP(=O)(S)O[C@H]3[C@@H](O)[C@H](n4ccc(=O)[nH]c4=O)O[C@@H]3COP(=O)(S)O[C@H]3[C@@H](O)[C@H](n4cnc5c(N)ncnc54)O[C@@H]3COP(=O)(S)O[C@H]3[C@@H](O)[C@H](n4cnc5c(N)ncnc54)O[C@@H]3CO)[C@@H](OP(=O)(S)OC[C@H]3O[C@@H](n4ccc(=O)[nH]c4=O)[C@H](O)[C@@H]3OP(=O)(S)OC[C@H]3O[C@@H](n4ccc(=O)[nH]c4=O)[C@H](O)[C@@H]3OP(=O)(S)OCC(O)COP(=O)(S)O[C@H]3[C@@H](O)[C@H](n4ccc(=O)[nH]c4=O)O[C@@H]3COP(=O)(S)O[C@H]3[C@@H](O)[C@H](n4ccc(=O)[nH]c4=O)O[C@@H]3COP(=O)(S)O[C@H]3[C@@H](O)[C@H](n4ccc(N)nc4=O)O[C@@H]3COP(=O)(S)O[C@H]3[C@@H](O)[C@H](n4ccc5c(=O)[nH]c(N)nc54)O[C@@H]3COP(=O)(S)O[C@H]3[C@@H](O)[C@H](n4cnc5c(N)ncnc54)O[C@@H]3COP(=O)(S)O[C@H]3[C@@H](O)[C@H](n4cnc5c(N)ncnc54)O[C@@H]3COP(=O)(S)O[C@H]3[C@@H](O)[C@H](n4ccc5c(=O)[nH]c(N)nc54)O[C@@H]3COP(=O)(S)O[C@H]3[C@@H](O)[C@H](n4ccc(=O)[nH]c4=O)O[C@@H]3COP(=O)(S)O[C@H]3[C@@H](O)[C@H](n4ccc(=O)[nH]c4=O)O[C@@H]3COP(=O)(S)O[C@H]3[C@@H](O)[C@H](n4cnc5c(N)ncnc54)O[C@@H]3COP(=O)(S)O[C@H]3[C@@H](O)[C@H](n4cnc5c(N)ncnc54)O[C@@H]3CO)[C@H]2O)c(=O)n1 (stereo not given in full)
- Ratio [1]: 15.6
- remaining at 10 min [2]: 83%
- Activity [3]: 401 pg/mL
- Activity [4]: inactive
- Activity [5]: Active
